From ChEMBL document CHEMBL1134366, “Enantiospecific synthesis and pharmacological evaluation of a series of super-potent, conformationally restricted 5-HT(2A/2C) receptor agonists” (J Med Chem, 2001) come the findings set out here.

Test [1] concerns the target T1, 5-hydroxytryptamine receptor 2A (Rattus norvegicus, UniProt P14842). Nature of the test: Ability to stimulate phosphoinositide hydrolysis in NIH3T3 cells expressing the 5-hydroxytryptamine 2A receptor. Format: cell-based.
Test [2] addresses T2, 5-hydroxytryptamine receptor 2C (Rattus norvegicus, UniProt P08909).
T2 sequence (P08909 whole entry): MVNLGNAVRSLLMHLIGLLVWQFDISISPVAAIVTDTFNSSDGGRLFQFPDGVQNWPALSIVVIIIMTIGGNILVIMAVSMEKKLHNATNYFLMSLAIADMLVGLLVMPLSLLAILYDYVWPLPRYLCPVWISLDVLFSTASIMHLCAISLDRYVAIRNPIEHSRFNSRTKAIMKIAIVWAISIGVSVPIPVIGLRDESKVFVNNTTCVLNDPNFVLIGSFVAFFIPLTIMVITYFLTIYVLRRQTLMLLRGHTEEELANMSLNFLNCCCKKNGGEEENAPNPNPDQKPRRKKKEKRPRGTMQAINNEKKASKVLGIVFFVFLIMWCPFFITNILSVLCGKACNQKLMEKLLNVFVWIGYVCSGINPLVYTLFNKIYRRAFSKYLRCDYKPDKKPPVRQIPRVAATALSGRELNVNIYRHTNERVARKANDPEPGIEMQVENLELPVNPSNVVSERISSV
Nature of the test: Binding affinity at cloned rat 5-hydroxytryptamine 2C receptor using [3H]DOI as radioligand. In short, it runs like this: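 Competition binding using harvested, frozen NIH-3T3 cells stably expressing rat 5-HT2C. Buffer 50 mM Tris, 0.5 mM EDTA, 10 mM MgCl2, pH 7.4. Incubated 60 min at 25 °C, then rapid filtration onto polyethylenimine-treated GF/B filters and scintillation counting. Nonspecific binding defined with 10 µM mianserin in the saturation assays.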

Test [3] has as its target T1, 5-hydroxytryptamine receptor 2A. Nature of the test: Binding affinity at cloned rat 5-hydroxytryptamine 2A receptor using [3H]DOB as radioligand. In short, it runs like this: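 Competition binding using harvested, frozen NIH-3T3 cells stably expressing rat 5-HT2A, serum-starved 5 h before harvest. Incubated 60 min at 25 °C, then rapid filtration onto GF/B filters pre-soaked in 0.3% polyethylenimine, and scintillation counting. Nonspecific binding defined with 10 µM cinanserin in the saturation assays.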

The target in test [4] is 5-hydroxytryptamine receptor 2A (Rattus norvegicus) (UniProt P14842). The test is described as follows: Percent maximal 5-HT stimulation at cloned rat 5-hydroxytryptamine 2A receptor (phosphoinositide hydrolysis study) at a conc of 100 uM.
5-hydroxytryptamine receptor 2A (Rattus norvegicus), sequence (P14842 whole entry): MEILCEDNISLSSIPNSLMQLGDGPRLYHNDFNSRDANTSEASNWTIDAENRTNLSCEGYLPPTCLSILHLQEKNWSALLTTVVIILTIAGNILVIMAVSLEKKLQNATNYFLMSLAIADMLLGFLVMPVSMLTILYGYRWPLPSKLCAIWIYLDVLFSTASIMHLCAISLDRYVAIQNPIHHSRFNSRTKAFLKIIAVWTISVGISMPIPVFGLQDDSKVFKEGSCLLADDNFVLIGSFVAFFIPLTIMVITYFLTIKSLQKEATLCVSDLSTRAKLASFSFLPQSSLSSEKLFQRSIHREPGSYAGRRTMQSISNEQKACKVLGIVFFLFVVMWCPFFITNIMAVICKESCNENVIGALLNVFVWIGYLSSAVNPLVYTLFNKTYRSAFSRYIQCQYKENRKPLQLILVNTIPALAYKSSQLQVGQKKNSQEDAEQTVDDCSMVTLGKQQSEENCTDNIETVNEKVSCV

T1 sequence (P14842 whole entry): as above

Molecule `C[C@@H](N)Cc1c2ccoc2c(C(F)(F)F)c2ccoc12` gave an EC50 in test [1] of 3.8 nM. Further, the Ki in test [2] was 0.4 nM; in test [3], 0.29 nM. For the same molecule, the Max stimulation in test [4] was 60%.
`C[C@H](N)Cc1c2ccoc2c(Br)c2ccoc12`: it took 19 nM to reach a half-maximal effect in test [1] (EC50). The Ki in test [2] was determined as 0.25 nM; in test [3] it was 0.68 nM. In addition, in test [4], the Max stimulation was 79%.
Consider `COc1ccc(OC)c(C[C@@H](C)N)c1`, for which, in test [1], the EC50 was > 10000 nM. The inhibition constant Ki in test [2] is 520 nM; in test [3], 2340 nM. In test [4], the Max stimulation was determined as 16%.
`C[C@H](N)Cc1c2c(cc3c1OCC3)OCC2` gave an EC50 in test [1] of 2360 nM. For the same molecule, the Ki was determined as 119 nM in test [2] and 227 nM in test [3]. This molecule also had a Max stimulation in test [4] of 62%.
`C[C@@H](N)Cc1c2c(cc3c1OCC3)OCC2` returned an EC50 in test [1] of 5650 nM. Also, the results for the Ki in test [2] and in test [3] were 8.2 nM and 54.4 nM, respectively. Moreover, the Max stimulation in test [4] was found to be 99%.
On to `C[C@H](N)Cc1c2ccoc2c(C(F)(F)F)c2ccoc12`, for which, in test [1], the midpoint of the response, the EC50, lay at 12 nM. Further, the Ki in test [2] worked out at 0.69 nM; in test [3], 0.32 nM. The molecule further returned a Max stimulation in test [4] of 52%.
Molecule `C[C@H](N)Cc1c2c(c(C(F)(F)F)c3c1OCC3)OCC2` yielded an EC50 in test [1] of 30 nM. The Ki in test [2] came out at 1.6 nM; in test [3] it was 2 nM. In test [4], this molecule displayed a Max stimulation of 60%.
Taken in the same sequence, the figures for `C[C@@H](N)Cc1c2c(c(Br)c3c1OCC3)OCC2` were 8.38 nM, 0.26 nM, 1.2 nM and 80%.
In the same order, the values of `C[C@@H](N)Cc1c2ccoc2cc2ccoc12` are 590 nM, 0.79 nM, 1.5 nM and 76%.
Taken in the same sequence, the figures for `C[C@@H](N)Cc1c2c(c(C(F)(F)F)c3c1OCC3)OCC2` were 28 nM, 1.9 nM, 0.7 nM and 69%.
Regarding `COc1cc(C(F)(F)F)c(OC)cc1CC(C)N` (configuration not stated), a half-maximal effect in test [1] (EC50) was put at 68.4 nM. Further, the values for the Ki in test [2] and in test [3] were 3.78 nM and 2.2 nM, respectively. In test [4], this molecule came in with a Max stimulation of 86%.
In the same order, the values of `C[C@H](N)Cc1c2c(c(Br)c3c1OCC3)OCC2` are 35 nM, 1.1 nM, 2.6 nM and 76%.
In test [4], `COc1cc(CC(C)N)c(OC)cc1Br` (configuration not stated) gave a Max stimulation of 79%.
In test [1], `C[C@@H](N)Cc1c2ccoc2c(Br)c2ccoc12` came in with an EC50 of 2.7 nM. The inhibition constant (Ki) in test [2] was 0.11 nM; in test [3] it was 0.31 nM. The Max stimulation in test [4] worked out at 93%.
With `C[C@H](N)Cc1c2ccoc2cc2ccoc12`, the midpoint of the response in test [1], the EC50, lay at 650 nM. The inhibitory constant (Ki) turned out to be 6 nM in test [2] and 37.9 nM in test [3]. The molecule also yielded a Max stimulation in test [4] of 68%.
